We go through 2 compounds from publication PMC10160980 (Proceedings of the National Academy of Sciences of the …, 2023).

For one data set, the target named is GIV binding to Gαi3 (Rattus norvegicus, UniProt P08753). In words: Fluorescence polarization. (Polarisation of emitted light reports the rotation of a fluorescent probe.)
The nature of data set [1]: Hydrolytic processing of IGGi-11me by cytosolic fraction of MDA-MB-231 cells. Format: in vitro ADME, human. As to conditions: 2 hours, 37 °C.
A further data set can be described thus: Stability in plasma. Format: in vitro ADME. As to conditions: preliminary results.
The subject of data set [2] is MDA-MB-231 cells. The class given is cell-based, human.
A further data set has as its system MDA-MB-231 cells (CXCR4). Description: SDF-1α mediated cell migration, MDA-MB-231. Format: cell-based, human. As to conditions: SDF-1α as chemoattractant; up to 100 μM.
The subject of a further data set is BT-549 cells. In words: Tumor cell migration, BT-549. Format: cell-based, human. As to conditions: 1-100 μM. In short, it runs like this:
(§1)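 Chemotactic migration toward FBS was measured in a modified Boyden chamber across a range of test compound concentrations. IC50 was derived from the concentration–response data. Results are mean ± SEM (N ≥ 3).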

In the next data set the test system is Hs578T cells. In words: Tumor cell migration, Hs578T. The following applies: 1-100 μM. The class given is cell-based, human. The gist of the method:
as §1

Data set [3] deals with GIV-depleted (shGIV) MDA-MB-231 cells. Description: Tumor cell migration, GIV-depleted MDA-MB-231. Format: cell-based, human. The following applies: 100 μM. The gist of the method: (§2)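 GIV-depleted (shGIV) and matched control (shControl) cells were run side by side in a modified Boyden-chamber assay of chemotactic migration toward FBS with test compound. Results are mean ± SEM (N ≥ 3).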

The subject of data set [4] is GIV-depleted (shGIV) HeLa cells. In words: Tumor cell migration, GIV-depleted HeLa. Format: cell-based, human. In short, it runs like this:
as §2

The test system of data set [5] is MDA-MB-231 cells. In words: Cell viability assay. The class given is cell-based, human. As to conditions: up to 100 μM, 24 h. In short, it runs like this: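 Cell viability was measured after 24 h incubation with test compound at indicated concentrations. IC50 was derived from the concentration-response data. Mean ± SEM, N ≥ 3.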
For data set [6], the system named is MCF-10A cells. Description: Cell viability assay, MCF-10A. As to conditions: 100 μM, 24 h. Format: cell-based, human. The gist of the method:
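Single-concentration viability screen at 100 μM in MCF-10A cells, run alongside MDA-MB-231 and MCF-7. Values are the mean of N = 3.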

Data set [7] concerns Akt phosphorylation at S473 in MDA-MB-231 cells. Description: EGF-stimulated Akt activation. Format: cell-based, human. The gist of the method:
(§3)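 Cells were preincubated with a range of test compound concentrations, then stimulated with EGF for 5 min (1.6 nM for MDA-MB-231, 50 nM for HeLa). Cells were then lysed and Akt activation was read by immunoblotting.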

In data set [8] the test system is Akt phosphorylation at S473 in HeLa cells. Description: EGF-stimulated Akt activation. The class given is cell-based, human. As to conditions: EGF 50 nM, 5 min. In short, it runs like this: as §3
Data set [9] relates to Akt activation in GIV-depleted cells (shGIV). Description: EGF-stimulated Akt activation in GIV-depleted cells. The class given is cell-based, human. The following applies: 100 μM. The gist of the method: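 GIV-depleted (shGIV) and control (shControl) cells were handled the same way: preincubation with test compound, EGF stimulation for 5 min, lysis, then immunoblotting for Akt activation.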

The subject of data set [10] is Akt activation upon stimulation of the GPCR CXCR4 in MDA-MB-231 cells. Description: SDF-1α-stimulated Akt activation. Format: cell-based, human. The following applies: SDF-1α 100 ng/mL, 10 min; IGGi-11me 100 μM; PTX 100 ng/mL.
Data set [11] concerns endogenous β-adrenergic receptors (cAMP via Gαs). In words: Luminescence-based cAMP. Format: cell-based, human. As to conditions: 100 μM; isoproterenol 100 nM; HEK293T. In short, it runs like this: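 HEK293T cells expressing the Glosensor luminescent cAMP sensor plus α2A-AR or GABA_BR were pretreated with test compound (100 μM) or DMSO. They were then stimulated with isoproterenol (100 nM), with or without prestimulation by brimonidine (1 μM) or GABA (100 μM). Luminescence was recorded. Mean ± SEM, N ≥ 3; ANOVA.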

Data set [12] concerns MDA-MB-231 cells. Description: Matrigel cultures, MDA-MB-231. Format: cell-based, human. The following applies: 100 μM for 2 days, culture 7 days.
For data set [13], the system named is MCF-10A cells. In words: Matrigel cultures, MCF-10A. The class given is cell-based, human. The following applies: 100 μM.
The test system of data set [14] is MDA-MB-231 cells. In words: Growth of pretreated MDA-MB-231 cells on plastic dishes. The class given is cell-based, human. As to conditions: cells treated overnight with 100 μM.
Another data set concerns the target GIV–Gαi3 binding (Rattus norvegicus, UniProt P08753). As to conditions: cell-free systems; cited from earlier work.

GIV–Gαi3 binding, sequence (P08753 whole entry): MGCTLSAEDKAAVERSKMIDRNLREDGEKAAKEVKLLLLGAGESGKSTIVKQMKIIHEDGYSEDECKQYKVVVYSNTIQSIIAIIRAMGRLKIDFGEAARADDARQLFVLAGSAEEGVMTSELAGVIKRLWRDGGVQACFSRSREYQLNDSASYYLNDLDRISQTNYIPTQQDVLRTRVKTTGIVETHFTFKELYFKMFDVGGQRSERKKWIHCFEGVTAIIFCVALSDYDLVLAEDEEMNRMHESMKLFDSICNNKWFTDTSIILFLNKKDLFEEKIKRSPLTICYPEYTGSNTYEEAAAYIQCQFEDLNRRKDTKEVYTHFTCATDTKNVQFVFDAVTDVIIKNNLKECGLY
GIV binding to Gαi3, sequence (P08753 whole entry): as above

For the compound `COC(=O)CCCN(C)S(=O)(=O)c1ccc2c(c1)Cc1cc(S(=O)(=O)N(C)CCCC(=O)OC)ccc1-2` [IGGi-11me], at GIV binding to Gαi3, the “potency as inhibitor of GIV–Gαi3 binding relative to IGGi-11, FP” value is given as “lower potency compared to IGGi-11”. In [1], the “conversion to IGGi-11 by cellular esterases” value is “converted to IGGi-11 by esterases present in the cytosol of MDA-MB-231 cells”. In addition, the stability in plasma entry in “Stability in plasma” is recorded as “rapidly degraded in plasma”. For the same compound, in the data set on MDA-MB-231 cells [2] (FBS as chemoattractant, 1-100 μM, preincubation), the “inhibition of MDA-MB-231 cell migration, dose dependence” value is given as “efficiently reduced their ability to migrate”. Also, the “potency on migration of MDA-MB-231 relative to MCF-7” value in the data set on MDA-MB-231 cells [2] (GIV^High vs GIV^Low) is “approximately four times more potent”. For the same compound, in the data set on MDA-MB-231 cells (CXCR4), the “MDA-MB-231 cell migration toward SDF-1α” value was “did not affect MDA-MB-231 cell migration”. Further, the “inhibition of BT-549 cell migration” value in the data set on BT-549 cells was “potency similar to that seen for MDA-MB-231 cells”. Moreover, in the data set with Hs578T cells, the “inhibition of Hs578T cell migration” value is listed as “potency similar to that seen for MDA-MB-231 cells”. Besides, in data set [3], the “cell migration of GIV-depleted MDA-MB-231 cells” value was “had no effect on MDA-MB-231 cell migration upon GIV depletion”. Besides, in data set [4], the “cell migration of GIV-depleted HeLa cells” value was “inhibition of tumor cell migration is lost upon depletion of GIV”. In addition, in the data set on MDA-MB-231 cells [5], the “viability of MDA-MB-231 cells” value was “did not affect the viability”. Further, the “viability of MCF-10A cells” value with MCF-10A cells [6] is recorded as “did not affect the viability”. Besides, the “EGF-stimulated phosphorylation of Akt at S473, MDA-MB-231” value in data set [7] (EGF 1.6 nM, 5 min, PTX 100 ng/mL) is “reduced, in a dose-dependent manner, the phosphorylation of Akt at S473”. In addition, in data set [7] (immunoblot), the “total amount of GIV or Gαi” value is on record as “did not change the total amount of GIV or Gαi”. In addition, in [8], the “EGF-stimulated phosphorylation of Akt at S473, HeLa” value is reported as “reduced, in a dose-dependent manner, the phosphorylation of Akt at S473”. Moreover, the “EGF-stimulated Akt activation in GIV-depleted cells” value in [9] is “failed to further reduce Akt activation in GIV-depleted cells”. Further, the “SDF-1α-stimulated Akt activation, MDA-MB-231” value in [10] was “does not block Akt activation”. The “cAMP response to isoproterenol in the absence of Gi-mediated regulation” value in data set [11] was “had no effect”. The “growth of MDA-MB-231 cells in Matrigel cultures” value with MDA-MB-231 cells [12] is on record as “overall reduction of cell growth”. For the same compound, the “growth of MCF-10A cells in Matrigel cultures” value in the data set on MCF-10A cells [13] was “did not affect the growth of nontransformed MCF-10A breast cells in Matrigel cultures”. For the same compound, in the data set with MDA-MB-231 cells [14], the “growth of pretreated MDA-MB-231 cells on plastic dishes” value was “had no effect”.
Take `O=C(Nc1cccc(C(=O)Nc2ccc(S(=O)(=O)O)c3cc(S(=O)(=O)O)cc(S(=O)(=O)O)c23)c1)Nc1cccc(C(=O)Nc2ccc(S(=O)(=O)O)c3cc(S(=O)(=O)O)cc(S(=O)(=O)O)c23)c1` [NF023]: the “disruption of the GIV–Gαi interaction” value on GIV–Gαi3 binding is given as “disrupts the GIV–Gαi interaction”.
